Compound activity (PubChem BioAssay)
Rows were chosen to be rich in hits. Some 3.5% of all compounds tested hit in one or more screens of this group.
MrgX1 ag = activates human MrgX1 receptor signaling; MrgX1-HEK293 cells, Fluo-4 calcium fluorescence, agonist mode; stronger effect = higher value; B-score at 10 µM; 310,000 tested, 0.44% active; AID 588627;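 active means calcium response B-score plate-corrected fluorescence ratio at least 3 library SD, with starting fluorescence B-score inside 5 SD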
Target sequence (Q96LB2 whole entry, looked up): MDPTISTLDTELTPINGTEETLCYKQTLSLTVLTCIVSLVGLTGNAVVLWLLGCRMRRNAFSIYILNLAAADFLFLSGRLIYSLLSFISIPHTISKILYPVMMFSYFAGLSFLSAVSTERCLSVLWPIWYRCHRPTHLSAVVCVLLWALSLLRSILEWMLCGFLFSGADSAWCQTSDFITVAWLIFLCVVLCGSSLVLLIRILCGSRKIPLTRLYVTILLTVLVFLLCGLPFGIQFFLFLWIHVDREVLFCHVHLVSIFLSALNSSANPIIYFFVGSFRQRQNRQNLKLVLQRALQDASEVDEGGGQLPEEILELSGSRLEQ
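Test system: HEK293 cells stably expressing human MrgX1 receptor; amount: 15,000 cells per well; doses: compound delivered in addition one of three; times: overnight plating before 1 h dye loading; detection: Fluo-4 NW calcium-flux fluorescence, kinetic read; read-out basis: B-scored fluorescence response ratio; controls: positive and negative controls per plate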
RGS4 pot = RGS4 potentiation or activation | HEK293 M3R/inducible RGS4, carbachol calcium flux Fluo4; stronger effect = lower value | B-score at 10 µM | 310,000 tested, 0.92% active | AID 463111;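 active means B-score of the integrated calcium signal more than 4 SD below the library mean, with starting fluorescence not abnormally high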;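 further: negative B-score means reduced calcium response which marks RGS4 activation or potentiation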
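System: HEK293 FlpIn-TREx cells, stable M3R, doxycycline-inducible RGS4. Timing: overnight RGS4 induction, 30 min dye load 37 °C, 20 min compound RT. Also added: carbachol, ECmax concentration. Measured by: Fluo4 fluorescence kinetic imaging of calcium. Evaluation: integrated calcium ratio converted to B score.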
MrgX1 antag = human MrgX1 receptor antagonism, primary screen; AID 588676; 310,000 tested, 1.3% active; MRGX1-HEK293 calcium flux, Fluo-4, BAM8-22 antagonism; stronger effect = lower value; B-score at 10 µM;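 active means calcium-response B-score plate-corrected more than 3 library SD below zero, starting fluorescence within 5 deviations, no agonist response on first addition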;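 further: peak minus trough fluorescence over baseline after final BAM8-22 challenge near maximal dose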
RGS4 inh = inhibitors of human RGS4; P49798; HEK293 M3R/RGS4 inducible, Fluo-4 calcium flux; stronger effect = higher value; triggered by carbachol at its EC20; B-score at 10 µM; 310,000 tested, 0.45% active;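 active means B-score, a plate-corrected calcium signal, over three deviations above library mean, with baseline fluorescence within five deviations of library mean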;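 further: RGS4 expression induced by doxycycline in cells with stable M3 receptor; B-score is computed from the integrated fluorescence ratio over baseline after carbachol; higher B-score means a larger calcium signal and so more RGS4 inhibition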
Target sequence (P49798 whole entry, looked up): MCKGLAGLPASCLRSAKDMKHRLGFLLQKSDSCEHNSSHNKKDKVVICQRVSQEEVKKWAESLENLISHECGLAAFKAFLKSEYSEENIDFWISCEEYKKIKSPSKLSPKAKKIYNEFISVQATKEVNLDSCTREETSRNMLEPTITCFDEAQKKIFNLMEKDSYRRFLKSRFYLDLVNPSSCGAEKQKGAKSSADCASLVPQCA
MrgX1 allo act = allosterically activates human MrgX1 receptor signaling; Q96LB2; MrgX1-HEK293, Fluo-4 calcium flux, FDSS; stronger effect = higher value; B-score at 10 µM; 310,000 tested, 0.63% active;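 active means plate-corrected calcium response at least 3 library SD above typical, normal starting fluorescence, not activating the receptor alone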;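 further: compound read alongside a low EC10 to EC30 dose of BAM8-22 agonist; peak minus trough fluorescence over baseline measured at the second addition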
MrgX1 ant reconf = reconfirmed antagonist of human MrgX1 receptor signaling; remaining BAM8-22 calcium response % of control (stronger effect = lower value), % at 10 µM; shares compounds with MrgX1 antag; MrgX1-HEK293, BAM8-22 calcium flux, Fluo-4; stronger effect = lower value; AID 602420; 2,300 tested, 19% active;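 active means remaining agonist calcium response no higher than 100% minus 3 SD of agonist-only control wells, with starting fluorescence near control levels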;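 further: agonist BAM8-22 given at a near maximal EC90 to ECmax level; peak minus minimum fluorescence divided by baseline after agonist addition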
HEK293 Ca flux = MrgX1 antagonist counter-screen hit in parental HEK293 cells; shares compounds with MrgX1 antag; Fluo-4 calcium fluorescence, FDSS; fluorescence ratio F(max-min)/F0 at 10 µM; 4,000 tested, 2% active; AID 624111;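 active means duplicate-averaged calcium fluorescence ratio at least three times the standard deviation of buffer wells, a nonspecific response in parental cells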
HEK293 Ca counter = MrgX1 allosteric activator counter-screen hit in parental HEK293 cells. parental HEK293 calcium flux, Fluo-4 fluorescence ratio; stronger effect = higher value. 4,000 tested, 0.4% active. fluorescence ratio F(max-min)/F0 at 10 µM. shares compounds with MrgX1 antag;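 active means calcium fluorescence ratio, averaged over duplicates, at least 3 SD of the buffer-well ratio, meaning a nonspecific response in receptor-free cells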;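 further: untransfected parental HEK293 lacking MrgX1 used as counterscreen for MrgX1 allosteric activators; fluorescence change taken during the second addition on a kinetic imager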
HEK293 Ca cntr2 = activity in parental HEK293 cells lacking MrgX1 receptor; shares compounds with MrgX1 antag; Fluo-4 calcium fluorescence (FDSS); stronger effect = higher value; fluorescence ratio F(max-min)/F0 at 10 µM; 4,000 tested, 8.7% active;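 active means calcium fluorescence ratio at least three times the spread of buffer wells, meaning a non-specific response in parental cells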
Numbers without * were called inactive; i = inactive; . = no result given.

SMILES | MrgX1 ag | RGS4 pot | MrgX1 antag | RGS4 inh | MrgX1 allo act | MrgX1 ant reconf | HEK293 Ca flux | HEK293 Ca counter | HEK293 Ca cntr2
CCSc1nnc(-c2ccncc2)n1Cc1ccccc1 | i | i | -6.51* | i | i | i | i | i | i
Cc1ccc(C)c(S(=O)(=O)C(C#N)c2nc3ccccc3nc2N2CC(C)OC(C)C2)c1 (stereo unspecified) | i | i | -7.42* | i | i | 81.4%* | i | i | 55.8*
Cc1ccc(CNC(=O)CCC2CCCN(Cc3cccc4ncccc34)C2)o1 (stereo unspecified) | i | i | i | i | i | . | . | . | .
Cc1c(Cl)c([N+](=O)[O-])nn1CC(=O)N1CCN(C23CC4CC(CC(C4)C2)C3)CC1 | i | i | i | i | i | . | . | . | .
CC(=O)NC1C(=O)N(CCN2CCOCC2)c2ccc(F)cc21 (stereo unspecified) | i | i | -5.35* | i | i | 60.5%* | i | i | i
O=C(CSc1nnc(C2COc3ccccc3O2)o1)N1CCCc2ccccc21 (stereo unspecified) | i | i | -4.54* | i | i | i | i | i | i
O=C(O)COc1ccc(/C=N/n2c(COc3ccccc3)nc3ccccc3c2=O)cc1 | i | i | i | i | i | . | . | . | .
COc1ccc(-c2csc(NC(=O)C3CCN(c4ncnc5sc(C)c(C)c45)CC3)n2)cc1OC | i | i | -6* | i | i | 79.3%* | i | i | i
Cc1ccc(CNc2nc3ccccc3n2C)o1 | i | i | i | i | i | . | . | . | .
CCOc1ccccc1N1CCN(C(=O)CCCN2C(=O)c3cccc4cccc(c34)C2=O)CC1 | i | i | -5.47* | i | i | i | i | i | i
COc1ccc(-c2csc(NC(=O)c3cc(C)oc3C)n2)cc1OC | i | i | -4.94* | i | i | 71.1%* | i | i | i
CNC(=O)CSc1cn(CC(=O)N(C(C)C)C(C)C)c2ccccc12 | i | i | i | i | i | . | . | . | .
O=S(=O)(c1ccccc1Cl)N1CCC(O)(c2ccc3c(c2)OCO3)CC1 | i | i | -4.89* | i | i | i | i | i | i
S=C(NCCc1c[nH]c2ccccc12)NC1CCCC1 | i | i | -4.95* | i | i | i | i | i | i
COc1ccccc1CC(=O)NNS(=O)(=O)c1ccc([N+](=O)[O-])cc1 | i | i | i | i | i | . | . | . | .
NCCSC1CC(=O)N(c2ccc(Cl)c(Cl)c2)C1=O (stereo unspecified) | i | i | i | i | i | . | . | . | .
CCn1ncc(Br)c1C(=O)Nc1sc2c(c1C(=O)OC)CCC2 | i | i | i | i | i | . | . | . | .
C/C(=N\NC(=S)Nc1c(C)cccc1C)c1ccc(OC(F)F)cc1 | i | i | i | i | i | . | . | . | .
S=C(NCCc1ccccn1)Nc1cc(Cl)cc(Cl)c1 | i | i | -4.53* | i | i | 80.8%* | i | i | i
CCOC(=O)c1cc(-c2ccco2)nn1-c1ccc(C)cc1 | i | i | i | i | i | . | . | . | .
COc1cccc(CNC(=O)Cn2cc([N+](=O)[O-])cn2)c1 | i | i | i | i | i | . | . | . | .
Cc1ccc(Cl)cc1N1CCN(C(=O)c2cc3c(=O)[nH]c4ccccc4c3n2C)CC1 | i | i | -13.9* | i | i | 36.0%* | i | i | i
Cc1cc(C)c2cc3c(ccn3C3OC[C@H](O)[C@H](O)[C@H]3O)cc2n1 (stereo partly specified) | i | i | -6.36* | i | i | i | i | i | i
